A selection: hits, their analogues and other compounds. The true share with any hit is near 2.2%.
Rin1 Abl inh – inhibitors of Rin1-Abl protein binding, primary screen, biochemical, TR-FRET; inhibition, % at 7.35 µM; 360,000 tested, 0.4% active; AID 588664, 2011; Tyrosine-protein kinase ABL1 (Homo sapiens) + Ras and Rab interactor 1 (Homo sapiens), …; in the data active means inhibition above about 5%, passing the limit was not always enough
Apaf-1 inh – inhibitors of human Apaf-1 apoptosome, primary screen, biochemical, DEVD-Rh110 fluorescence, uHTS. reconstituted apoptosome caspase-3 activity. inhibition, % at 20 µM. 330,000 tested, 0.71% active. Apoptotic protease-activating factor 1 (Homo sapiens), O14727; active means inhibition of at least 40% at 20 µM
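Assay system – apoptosome proteins · Medium – Hepes buffer, pH 7.5 · Also added – cytochrome c with DEVD-Rh110 · Timing – 30 min compound preincubation, 50 min activation, room temperature · Detection – Rh110 fluorescence, excitation 480 nm, emission 540 nm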
UBC13 polyUb – UBC13 polyubiquitin chain formation inhibitors, primary screen, biochemical, TR-FRET, uHTS; Ubiquitin-conjugating enzyme E2 N (Homo sapiens), P61088; inhibition, % at 20 µM; 330,000 tested, 0.47% active; AID 485273, 2010; in the data active means inhibition above about 45%, passing the limit was not always enough; inconclusive means no clear call, values can overlap the other calls
Target sequence (P61088 whole entry, looked up): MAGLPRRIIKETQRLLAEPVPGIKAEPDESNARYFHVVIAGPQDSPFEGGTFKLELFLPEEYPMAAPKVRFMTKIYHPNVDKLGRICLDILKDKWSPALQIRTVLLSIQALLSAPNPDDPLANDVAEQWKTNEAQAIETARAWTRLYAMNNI
SUMO HTRF inh – inhibitors of in vitro SUMOylation cascade, primary screen, biochemical, HTRF, uHTS; SUMO-conjugating enzyme UBC9 (Homo sapiens), P63279; HTRF SUMOylation assay, SAE1/SAE2 + UBC9; inhibition, % at 35 µM; 290,000 tested, 0.36% active; in the data active means inhibition above about 50%, passing the limit was not always enough; inconclusive means no clear call, values can overlap the other calls
Target sequence (P63279 whole entry, looked up): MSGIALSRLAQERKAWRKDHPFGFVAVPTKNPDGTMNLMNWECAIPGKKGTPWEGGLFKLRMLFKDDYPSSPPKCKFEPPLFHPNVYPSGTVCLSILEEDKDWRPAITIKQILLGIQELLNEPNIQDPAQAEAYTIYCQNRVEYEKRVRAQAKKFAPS
GSTO1 inh – inhibitors of recombinant GSTO1, primary screen, counter-screen for RBBP9 inhibitor project, biochemical, fluorescence polarization; activity-based probe fluorescence polarization; inhibition, % at 5.96 µM; 300,000 tested, 1.1% active; AID 1974, 2009;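 active means inhibition above the campaign mean inhibition plus 3 SD, cut at about 35% in these data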
Target sequence (P78417 whole entry, looked up): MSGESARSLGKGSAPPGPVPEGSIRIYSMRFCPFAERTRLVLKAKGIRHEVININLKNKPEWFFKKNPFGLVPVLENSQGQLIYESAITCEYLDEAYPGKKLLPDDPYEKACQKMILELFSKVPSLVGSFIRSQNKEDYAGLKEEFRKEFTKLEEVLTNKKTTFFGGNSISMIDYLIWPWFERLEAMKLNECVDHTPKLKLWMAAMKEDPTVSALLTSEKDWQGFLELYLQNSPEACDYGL
PAD4 FP inh – human PAD4 inhibitors, primary screen, biochemical, fluorescence polarization, 1536-well format. 330,000 tested, 0.41% active. recombinant PAD4, RCA probe fluorescence polarization. inhibition, % at 6.36 µM. Protein-arginine deiminase type-4 (Homo sapiens), Q9UM07. AID 485272, 2010;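 active means percent inhibition above a cutoff equal to the mean of all tested compounds plus 3 SD, cut at about 15% in these data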
A number is an active result; 0 = inactive; ? = inconclusive; - = not tested or not shown.

SMILES | Rin1 Abl inh | Apaf-1 inh | UBC13 polyUb | SUMO HTRF inh | GSTO1 inh | PAD4 FP inh
CCOc1ccc(N2CC(C(=O)N3CCCCCC3)CC2=O)cc1 (centres undefined) | 0 | 0 | 0 | 0 | 0 | 0
COc1ccc(S(=O)(=O)N2CCCCCC2)cc1C(=O)N(C)Cc1ccc(Cl)cc1Cl | 0 | 0 | 0 | - | 0 | 0
CC1=C(C(=O)Nc2ccccc2)C(c2ccc(C)o2)n2c(s/c(=C\c3ccco3)c2=O)=N1 (centres undefined) | 0 | 0 | 0 | 71.8 | - | -
O=c1[nH]c2ccc(S(=O)(=O)N3CCN(Cc4ccccc4)CC3)cc2[nH]c1=O | 0 | 0 | 0 | 0 | 35 | 0
COc1ccc2sc(-c3ccc(S(C)(=O)=O)cc3)c(C(=O)NCCCN3CCCC3=O)c2c1 | 0 | 0 | 0 | - | - | 0
CCOC(=O)C1=C(COC(=O)c2sccc2C)NC(=O)NC1C (centres undefined) | 0 | 0 | 0 | - | - | 0
CC(C)(C)c1ccc(C(=O)NCCC(=O)NNC(=O)COc2ccccc2F)cc1 | 0 | 0 | 0 | - | - | 0
CCCC(=O)OCCNc1cc(SCCC(=O)OC)c2nonc2c1[N+](=O)[O-] | 0 | 0 | 0 | 74 | 0 | 0
C[C@H]1CN([C@@H](C)CO)C(=O)CCCn2nncc2CO[C@H]1CN(C)S(=O)(=O)c1ccc(-n2cccn2)cc1 | 0 | - | - | - | - | -
CCc1cccc(NC(=O)COC(=O)CSc2ccc(C)cc2)c1 | 0 | - | - | - | - | -
COc1ccc(C(=O)NNC(=O)c2ccccn2)cc1 | 0 | 0 | 0 | 0 | 0 | 0
C#CCOCCOCCOCCNc1nc(N2CCN(C(=O)[C@H]([C@@H](C)CC)n3cc([C@@H](N)CC(C)C)nn3)CC2)nc(N2CCN(C(=O)[C@H](Cc3cc4ccccc4[nH]3)n3cc([C@@H](N)C(C)CC)nn3)CC2)n1 (some centres undefined) | - | 0 | 81 | 0 | - | -
O=C(NCCCO)Nc1ccc2nc(-c3ccco3)c(-c3ccco3)nc2c1 | - | 57 | 0 | 93 | 66 | 0
CCCc1cc(NC(=O)CCl)n(-c2ccccc2)n1 | 0 | 0 | 0 | 0 | 101 | 0
Nc1ncnc2c1ncn2[C@@H]1O[C@H](COP(=O)(O)O)[C@@H](O)[C@H]1O | 0 | 0 | 0 | 62 | 0 | 0
O=C(Nc1cccc(Br)c1)Oc1cccc2cccnc12 | 0 | - | - | - | - | -
CC(C)Nc1ncnc2c1ncn2[C@H]1CN(Cc2ccc(Cl)cc2)C[C@@H](CO)O1 | 0 | - | - | - | - | -
COc1ccc(NC(=O)CN(C)C(=O)c2cc(-c3ccco3)nc3ccccc23)cc1 | 0 | 0 | 0 | - | 37 | 0
COc1ccc(CNc2cc(NCCCO)c([N+](=O)[O-])c3nonc23)cc1 | 0 | 0 | 0 | 96 | 0 | 0
COc1cc(NC(=S)Nc2cccnc2)cc(OC)c1 | 0 | 0 | 0 | 72 | 0 | 0
O=C(NC1CCS(=O)(=O)C1)Oc1ccccc1 (centres undefined) | 0 | 51 | 0 | 0 | 0 | 0
CCCCCCNC(=O)N[C@H](C(=O)NCCC[C@H]1CN2C(=NC[C@H]2C)N1CCC(c1ccccc1)c1ccccc1)C(C)O (some centres undefined) | - | 0 | 49 | 0 | 0 | 0
C#CCOCCOCCOCCNc1nc(N2CCN(C(=O)C(Cc3cc4ccccc4[nH]3)n3cc(C(N)C(C)CC)nn3)CC2)nc(N2CCN(C(=O)C(Cc3cc4ccccc4[nH]3)n3cc(C(N)C(C)CC)nn3)CC2)n1 (centres undefined) | - | 0 | 94 | 0 | 0 | 0
O=[N+]([O-])c1ccc2c(c1)CO[C@@]21O[C@H](CCO)C[C@H](O)[C@H]1O | 0 | - | - | - | - | -
COc1cc(S(=O)(=O)NC2CCCCC2C)ccc1F (centres undefined) | 0 | 0 | 0 | 0 | 0 | 0
SMILES | Rin1 Abl inh | Apaf-1 inh | UBC13 polyUb | SUMO HTRF inh | GSTO1 inh | PAD4 FP inh
COc1ccc(S(=O)(=O)N2CCC(C(=O)N[C@@H](C)C(=O)NC3CCCC3)CC2)cc1 | 0 | 0 | 0 | 0 | 0 | 0
C/C(CCN1CCc2nc(-c3ccccc3)c(-c3ccccc3)cc2C1)=N\OC[C@@H](C)[C@H](OCc1ccccc1)C(C)C | - | 47 | 0 | 0 | 0 | 0
COC(=O)CCC(=O)OC1(C)C(=O)C=C2C=C(C3CC3)N(CC(C)C)C=C2C1=O (centres undefined) | - | 53.3 | 0 | 0 | - | -
CCCNC(=O)c1ccc2c(=O)n(Cc3ccco3)c(=S)[nH]c2c1 | 0 | 0 | 0 | 63.6 | 0 | 0
CS(=O)(=O)c1ccc(Cl)c(NC(=O)C2CCCCN2S(=O)(=O)c2ccccc2)c1 (centres undefined) | 0 | 0 | 0 | - | - | 0
O=C(O)c1cccc(-c2ccc(/C=c3/sc4nc5ccccc5n4c3=O)o2)c1 | 0 | 0 | 0 | 84.0 | 0 | 0
Cc1c(CCC(=O)NCCCn2ccnc2)c(=O)oc2c(C)c3oc4c(c3cc12)CCCC4 | 0 | 0 | 53 | 0 | 0 | 0
COc1ccc(CNc2oc(COc3ccccc3Cl)nc2C#N)cc1 | 0 | 0 | 0 | 0 | 35 | 0
CSCC[C@H](NC(=O)Cc1c(C)c2c(cc(C)c3c(C)c(C)oc32)oc1=O)C(=O)O | 0 | 0 | 0 | 57 | - | -
CCc1ccc([C@@H]2CC(=O)[C@@H]3CN(S(=O)(=O)c4ccc(Cl)cc4)[C@H](c4ccc(C)cc4)C[C@@H]3N2S(=O)(=O)c2ccc(C)cc2)cc1 | 0 | - | - | - | - | -
CN(C)S(=O)(=O)c1cccc(NC(=S)Nc2cccc3cnccc23)c1 | 0 | - | - | 99 | - | -
COc1ccc2c(c1)CCc1cnc(N)nc1-2 | 0 | 0 | 0 | 0 | 0 | 0
COC(=O)c1ccc(Cn2c(C)c(C(=O)NCc3ccc(Cl)c(Cl)c3)sc2=O)o1 | 0 | - | - | - | - | -
O=C(CCl)Nc1cn(-c2ccccc2)nc1-c1ccccc1 | 0 | 0 | 0 | 0 | 51.0 | 0
CCc1cccc(NC(=S)Nc2cccc3ccccc23)c1 | 0 | 79 | 0 | 0 | 0 | 0
N/C(=N\OC(=O)c1cnn(-c2ccccc2)c1C(F)(F)F)c1cc(C(F)(F)F)cc(C(F)(F)F)c1 | - | 0 | 0 | 0 | 0 | 0
Cc1nnc(-c2ccccc2)c(=O)n1/N=C/c1c(O)ccc2ccccc12 | 0 | 0 | 0 | 0 | 38.9 | 0
CC(=O)Nc1ccc2c(c1)C(=O)c1ccccc1C2=O | 0 | 0 | 0 | 0 | 0 | 0
N#Cc1c(N)n[nH]c1Cc1cccc2ccccc12 | 0 | 0 | 0 | - | 0 | 0
CCCCNc1c(-c2ccc(OC)c(Sc3ccc(OC)cc3)c2)nc2ccccn12 | 0 | 0 | 0 | - | 0 | 0
CC(C)c1onc(C(=O)NCc2ccc(F)cc2)c1[N+](=O)[O-] | 0 | 0 | 0 | 0 | 36.8 | 0
C#CCOCCOCCOCCNc1nc(N2CCN(C(=O)CCCCCCCCCCNC(=O)[C@H](CCCCN)n3cc(C[C@@H](C)CC)nn3)CC2)nc(N2CCN(C(=O)CCCCCCCCCCNC(=O)[C@@H]([C@H](C)O)n3cc(C)nn3)CC2)n1 | 0 | 58 | 118 | - | 0 | 0
CCOc1ccc(/C=C2\SC(=S)N(CCCC(=O)NCCCN3CCOCC3)C2=O)cc1 | 0 | 42.3 | 0 | 0 | 0 | 0
C[C@H](CO)N1C[C@H](C)[C@@H](CN(C)Cc2ccc(C(=O)O)cc2)Oc2c(NC(=O)C3CC3)cccc2C1=O | 0 | 0 | 0 | - | - | 0
COc1ccc(NC(=O)c2ccc(S(=O)(=O)N3CC(C)OC(C)C3)cc2)cc1 (centres undefined) | 0 | 0 | 0 | - | - | 0
CCOc1cc(C(c2c(C)[nH][nH]c2=O)c2c(C)[nH][nH]c2=O)ccc1O | 0 | 0 | 0 | 0 | 46.0 | 0
CCOc1cc(/C=N/N=C(\N)c2nonc2N)cc(Br)c1OCc1cccc2ccccc12 | 0 | 0 | 0 | 56 | 0 | 0
